In ChEMBL document CHEMBL1141554, “Discovery of new MurF inhibitors via pharmacophore modeling and QSAR analysis followed by in-silico screening” (Bioorg Med Chem, 2008) one finds IC50 and Activity data, which are given here for 20 molecules.

Calls of active or inactive are those of the source. The calls are words filed in the database; no cut-off is given here.

Assay [1] deals with T1, UDP-N-acetylmuramoylalanine-D-glutamyl-lysine-D-alanyl-D-alanine ligase (Streptococcus pneumoniae R6, UniProt Q8DNV6).
T1 sequence (Q8DNV6 whole entry): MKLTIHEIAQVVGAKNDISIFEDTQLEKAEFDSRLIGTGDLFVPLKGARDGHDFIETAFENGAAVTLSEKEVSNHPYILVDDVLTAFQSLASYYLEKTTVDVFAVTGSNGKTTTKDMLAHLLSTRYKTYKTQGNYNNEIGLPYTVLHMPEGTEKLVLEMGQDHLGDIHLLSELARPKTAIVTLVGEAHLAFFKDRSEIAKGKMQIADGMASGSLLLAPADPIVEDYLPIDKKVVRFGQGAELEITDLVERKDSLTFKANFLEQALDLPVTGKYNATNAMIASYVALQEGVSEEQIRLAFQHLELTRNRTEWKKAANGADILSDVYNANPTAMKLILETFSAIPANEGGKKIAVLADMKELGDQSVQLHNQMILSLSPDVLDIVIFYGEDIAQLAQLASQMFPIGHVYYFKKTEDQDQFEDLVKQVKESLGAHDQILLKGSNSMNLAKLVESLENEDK
As to the kind of experiment: Inhibition of Streptococcus pneumoniae MurF.

The target in assay [2] is T2, UDP-N-acetylmuramoyl-tripeptide--D-alanyl-D-alanine ligase (Pseudomonas aeruginosa) (UniProt Q9EY48).
T2 sequence (whole entry): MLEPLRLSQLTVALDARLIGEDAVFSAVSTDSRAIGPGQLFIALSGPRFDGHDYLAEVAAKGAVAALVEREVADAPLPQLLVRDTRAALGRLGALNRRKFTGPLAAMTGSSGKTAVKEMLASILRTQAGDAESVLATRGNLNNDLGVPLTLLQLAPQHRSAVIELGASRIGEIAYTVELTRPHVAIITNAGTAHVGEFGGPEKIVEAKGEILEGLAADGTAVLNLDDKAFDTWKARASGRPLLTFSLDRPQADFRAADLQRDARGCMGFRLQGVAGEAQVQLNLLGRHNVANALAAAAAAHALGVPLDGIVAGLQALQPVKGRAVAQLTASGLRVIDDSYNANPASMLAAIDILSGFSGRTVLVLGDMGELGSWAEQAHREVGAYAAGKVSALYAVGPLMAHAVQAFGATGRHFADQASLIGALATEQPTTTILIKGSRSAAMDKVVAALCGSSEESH
As to the kind of experiment: Inhibition of Pseudomonas aeruginosa MurF ATPase activity assessed as residual enzyme activity at 5 mM by spectrophotometric assay relative to control.

Assay [3] addresses T3, UDP-N-acetylmuramoyl-tripeptide--D-alanyl-D-alanine ligase (Pseudomonas aeruginosa, UniProt Q9EY48).
T3 sequence (Q9EY48 whole entry): T2 sequence (whole entry)
The experiment in a line: Inhibition of Pseudomonas aeruginosa MurF ATPase activity by spectrophotometric assay. In a few lines:
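Purified recombinant P. aeruginosa MurF was used at a high enzyme concentration. It was pre-incubated with a range of compound concentrations in pH 8.6 buffer (40 mM KCl, 500 mM NaCl, 1 mg/ml BSA, 10 mM MgCl2) before UDP-MurNAc-Ala-Glu-meso-A2pm and the other substrates were added. IC50 was derived from percent residual ATPase activity versus compound-free enzyme.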

In a further assay the test system is Staphylococcus aureus. As to the kind of experiment: Antibacterial activity against Staphylococcus aureus. The assay is classed as functional, organism-based.
The test system of the next assay is Pseudomonas aeruginosa. As to the kind of experiment: Antibacterial activity against Pseudomonas aeruginosa. The assay is classed as functional, organism-based.
Another assay deals with Escherichia coli. The experiment in a line: Antibacterial activity against Escherichia coli. The assay is classed as functional, organism-based.
Assay [4] has as its system MurF (Streptococcus pneumoniae). The experiment in a line: Inhibition of Streptococcus pneumoniae MurF.

With `CCN(CC)S(=O)(=O)c1ccc(Cl)c(C(=O)Nc2sc3c(c2C#N)CC(c2ccc(O)cc2)CC3)c1` (stereo not given), the IC50 (commonly the midpoint of a concentration-inhibition curve) in assay [1] came to 0.054 µM.

With `CCOC(=O)Cn1/c(=N/N=C/c2ccc([N+](=O)[O-])o2)sc2cc(OC)ccc21`, the Activity in assay [2] amounted to 51%. In assay [3], the IC50 is over 5100 µM.

`CCN(CC)S(=O)(=O)c1cc(C(=O)Nc2sc3c(c2C#N)CC(c2ccc(O)cc2)CC3)c(Cl)cc1Cl` (stereo not given) came in with an IC50 in assay [1] of 0.067 µM.

Take `C[C@]12CCC(=O)C=C1CC[C@@H]1[C@@H]2[C@@H](O)C[C@@]2(C)[C@H]1CC[C@]2(O)C(=O)COC(=O)CCC1CCCC1` [HYDROCORTISONE CYPIONATE]: the Activity in assay [2] was 86%. In assay [3], this molecule registered an IC50 of over 5000 µM.

Regarding `O=C1C=CC(=O)C(SCCCSC2=CC(=O)C(SCCCSC3=CC(=O)C=CC3=O)=CC2=O)=C1`, the result in the assay with Staphylococcus aureus, with Pseudomonas aeruginosa and in the assay with Escherichia coli was inactive. In addition, in assay [2], the Activity came to 0%. The molecule further had an IC50 in assay [3] of 300 µM.

Regarding `Cn1nnnc1SCC1=C(C(=O)O)N2C(=O)[C@@H](NC(=O)[C@H](OC=O)c3ccccc3)[C@H]2SC1` [CEFAMANDOLE NAFATE], the Activity in assay [2] is 84%. In addition, in assay [3], the IC50 is over 5000 µM.

For the molecule `COc1ccc(NC(=O)C(=O)Cc2nc3ccc([N+](=O)[O-])cc3nc2O)c(OC)c1`, the result with Staphylococcus aureus, with Pseudomonas aeruginosa and with Escherichia coli was inactive. Further, in assay [2], the Activity was 0%. For the same molecule, the midpoint of inhibition in assay [3], the IC50, lay at 125 µM.

As to `COc1ccc(CCN2C(=O)c3cccc4c(Sc5ccccc5[N+](=O)[O-])ccc(c34)C2=O)cc1OC`, the outcome in the assay on Staphylococcus aureus, with Pseudomonas aeruginosa and in the assay with Escherichia coli was inactive. In addition, the Activity in assay [2] came to 0%. The same molecule gave an IC50 in assay [3] of 325 µM.

Regarding `C[C@]12CCC(=O)C=C1CC[C@@H]1[C@@H]2[C@@H](O)C[C@@]2(C)[C@H]1CC[C@]2(O)C(=O)COC(=O)c1cc([N+](=O)[O-])ccc1Cl`, in assay [2], the Activity was determined as 67%. The IC50 in assay [3] was over 5000 µM.

Consider `N#Cc1c(NC(=O)c2cc(S(=O)(=O)N3CCCCC3)ccc2Cl)sc2c1CCC2`, for which, in assay [1], the concentration for half-maximal inhibition (IC50) was 2.5 µM.

Regarding `N#Cc1c(NC(=O)c2cc(S(=O)(=O)N3CCOCC3)c(Cl)cc2Cl)sc2c1CC(c1ccccc1)CC2` (stereo not given), the IC50 in assay [1] was determined as 0.07 µM.

With `O=S(=O)(SC(=S)NCCNC(=S)SS(=O)(=O)c1ccc(Cl)cc1)c1ccc(Cl)cc1`, the Activity in assay [2] was 71%. Besides, the IC50 in assay [3] was over 5000 µM.

As to `O=S(=O)(O)c1ccc(/N=N/c2ccc(O)c(/N=N/c3ccc(S(=O)(=O)O)c4ccccc34)c2O)c2ccccc12`, in assay [2], the Activity was 100%. Also, in assay [3], the IC50 is over 5000 µM.

`CCOC(=O)C1CCc2sc(NC(=O)c3cc(S(=O)(=O)N(CC)CC)ccc3Cl)c(C#N)c2C1` (stereo not given): the IC50 in assay [1] was determined as 6 µM.

For the molecule `N#Cc1c(NC(=O)c2cc(S(=O)(=O)N3CCOCC3)c(Cl)cc2Cl)sc2c1CC(c1ccc(O)cc1)CC2` (stereo not given), it took 0.022 µM to reach half-maximal inhibition in assay [1] (IC50).

Turning to `CSc1ncnc2c1ncn2CC(=O)[C@@]1(O)CC[C@H]2[C@@H]3CCC4=CC(=O)CC[C@]4(C)[C@H]3[C@@H](O)C[C@@]21C`, the Activity in assay [2] worked out at 48%. The molecule also yielded an IC50 in assay [3] of 4800 µM.

In assay [1], `N#Cc1c(NC(=O)c2cc(S(=O)(=O)N3CCOCC3)c(F)cc2Cl)sc2c1CCC2` had an IC50 of over 6.4 µM.

Molecule `C[C@@H]1O[C@@H]1P(=O)(O)O` [FOSFOMYCIN] returned an IC50 in assay [4] of 15 µM.

Regarding `C[C@]12CCC(=O)C=C1CC[C@@H]1[C@@H]2[C@@H](O)C[C@@]2(C)[C@H]1CC[C@]2(O)C(=O)COC(=O)C1C2C=CC(C2)C1C(=O)O` (stereo not given in full), the Activity in assay [2] stood at 42%. Also, 4300 µM corresponded to half-maximal inhibition in assay [3] (IC50).

Regarding `N#Cc1cc(CCc2ccncc2)sc1NC(=O)c1cc(S(=O)(=O)N2CCOCC2)ccc1Cl`, the IC50 in assay [1] was determined as 6 µM.
